Measured values published in ChEMBL document CHEMBL1155238, “Synthesis and antimycobacterial activity of N'-[(E)-(monosubstituted-benzylidene)]-2-pyrazinecarbohydrazide derivatives” (Eur J Med Chem, 2009).
Converted amounts (≈) assume the structure as drawn.

Key:
[1] = Cytotoxicity against mouse J774 cells assessed as cell viability at 50 ug/ml after 48 hrs by MTT assay; type: cell-based; conditions: read-out: Activity
[2] = Cytotoxicity against mouse J774 cells assessed as cell viability at 100 ug/ml after 48 hrs by MTT assay; type: cell-based; conditions: read-out: Activity
Procedure, shortened: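 Uninfected J774 macrophages seeded at 2.5 × 10^6 cells/well for 24 h (5% CO2, 37 °C); non-adherent cells washed off with RPMI 1640, 10% FBS, gentamicin 25 µg/mL. Adherent cells given compound (1.0, 10.0, 100 µg/mL) in triplicate for 48 h. Medium was the live control, 3% tween 20 the dead control. MTT for 4 h, DMSO solubilization, absorbance at 540 nm, % viability.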

[3] = Cytotoxicity against mouse J774 cells assessed as cell viability at 150 ug/ml after 48 hrs by MTT assay; type: cell-based; conditions: read-out: Activity
[4] = Cytotoxicity against Mycobacterium bovis Bacillus Calmette-Guerin infected mouse J774 cells assessed as cell viability at 50 ug/ml after 48 hrs by MTT assay; type: cell-based; conditions: read-out: Activity
[5] = Cytotoxicity against Mycobacterium bovis Bacillus Calmette-Guerin infected mouse J774 cells assessed as cell viability at 100 ug/ml after 48 hrs by MTT assay; type: cell-based; conditions: read-out: Activity
Procedure, shortened: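 J774 macrophages seeded at 2.5 × 10^6 cells/well for 24 h (5% CO2, 37 °C); non-adherent cells washed off with RPMI 1640, 10% FBS, gentamicin 25 µg/mL. Adherent cells infected with BCG (2.5 × 10^6 UFC/well), then given compound (1.0, 10.0, 100 µg/mL) in triplicate for 48 h. Medium was the live control, 3% tween 20 the dead control. MTT for 4 h, DMSO solubilization, A540, % viability.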

[6] = Cytotoxicity against Mycobacterium bovis Bacillus Calmette-Guerin infected mouse J774 cells assessed as cell viability at 150 ug/ml after 48 hrs by MTT assay; type: cell-based; conditions: read-out: Activity
[7] = system: Mycobacterium tuberculosis; assay: Antimycobacterial activity against Mycobacterium tuberculosis H37Rv ATCC 27294 after 5 days by microplate Alamar blue assay; type: functional; conditions: H37Rv ATCC 27294, 120 h
Procedure, shortened: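 M. tuberculosis ATCC 27294 in Middlebrook 7H9 broth with compounds serially diluted on the plate (final 0.01–100 µg/mL). Incubated at 37 °C for five days, then a 1:1 Alamar Blue/10% tween 80 mix was added for 24 h. Blue read as no growth, pink as growth. MIC is the lowest concentration preventing the blue-to-pink change.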

Structure (SMILES)	viability at 48 h, 50 ug/ml [1]	viability at 48 h, 100 ug/ml [2]	viability at 48 h, 150 ug/ml [3]	viability at 48 h, 50 ug/ml [4]	viability at 48 h, 100 ug/ml [5]	viability at 48 h, 150 ug/ml [6]	MIC [7]
CN(C)c1ccc(/C=N/NC(=O)c2cnccn2)cc1	93%	87%	89%	80%	73%	71%	
O=C(N/N=C/c1ccc(O)cc1)c1cnccn1	100%	81%	80%	100%	72%	91%	
NC(=O)c1cnccn1 [PYRAZINAMIDE]	100%	100%	100%	92%	87%	67%	> 100 µg/mL
CCN(CC)c1ccc(/C=N/NC(=O)c2cnccn2)cc1	97%	92%	93%	85%	84%	78%	
N#Cc1ccc(/C=N/NC(=O)c2cnccn2)cc1	100%	100%	100%	100%	98%	100%	> 100 µg/mL
O=C(N/N=C/c1ccc([N+](=O)[O-])cc1)c1cnccn1	50%	44%	44%				
O=C(N/N=C/c1cccc(O)c1)c1cnccn1	100%	100%	88%	73%	64%	57%	
COc1ccc(/C=N/NC(=O)c2cnccn2)cc1	74%	55%	55%				
O=C(N/N=C/c1ccc(F)cc1)c1cnccn1	78%	69%	71%				
O=C(N/N=C/c1ccc(Br)cc1)c1cnccn1	100%	100%	94%	52%	56%	54%	
O=C(N/N=C/c1ccccc1[N+](=O)[O-])c1cnccn1	90%	59%	46%	100%	94%	88%	50 µg/mL (≈ 184 µM)
O=C(N/N=C/c1cccc(Cl)c1)c1cnccn1	100%	100%	100%	100%	96%	94%	50 µg/mL (≈ 192 µM)
COc1ccccc1/C=N/NC(=O)c1cnccn1	97%	100%	97%	87%	54%	56%	
O=C(N/N=C/c1ccccc1F)c1cnccn1	100%	100%	81%	100%	80%	88%	100 µg/mL (≈ 409 µM)
O=C(N/N=C/c1cccc([N+](=O)[O-])c1)c1cnccn1	100%	85%	76%	92%	92%	72%	100 µg/mL (≈ 369 µM)
N#Cc1cccc(/C=N/NC(=O)c2cnccn2)c1	100%	100%	100%	100%	98%	89%	50 µg/mL (≈ 199 µM)
O=C(N/N=C/c1ccccc1Br)c1cnccn1	98%	100%	91%	73%	64%	52%	
O=C(N/N=C/c1cccc(F)c1)c1cnccn1	49%	46%	40%				
N#Cc1ccccc1/C=N/NC(=O)c1cnccn1	92%	75%	70%	80%	73%	75%	
COc1cccc(/C=N/NC(=O)c2cnccn2)c1	100%	100%	97%	100%	98%	87%	> 100 µg/mL
O=C(N/N=C/c1ccc(Cl)cc1)c1cnccn1	83%	64%	56%				
CCOc1cccc(/C=N/NC(=O)c2cnccn2)c1	74%	71%	69%				
O=C(N/N=C/c1ccccc1Cl)c1cnccn1	70%	66%	69%				
O=C(N/N=C/c1cccc(Br)c1)c1cnccn1	100%	100%	93%	87%	96%	56%	
O=C(N/N=C/c1ccccc1O)c1cnccn1	1%	0.3%	0%				
O=C(N/N=C/c1ccccc1)c1cnccn1	100%	75%	100%	100%	88%	80%	> 100 µg/mL
CCOc1ccc(/C=N/NC(=O)c2cnccn2)cc1	100%	98%	100%	90%	85%	88%	> 100 µg/mL
